From ChEMBL document CHEMBL3045749, “Antifeedant and insecticide properties of a limonoid from Melia azedarach (Meliaceae) with potential use for pest management” (2003) come the findings set out here.

Calls of active or inactive are those of the source. The calls are words filed in the database; no cut-off is given here.

For experiment [1], the system named is Epilachna. As to the kind of experiment: Antifeedant activity against third-instar larval stage of Epilachna paenulata infested cucurbita maxima leaves assessed as increase in larval mortality measured at 96 hr by no choice leaf disk assay. It is filed as functional. The procedure, abridged:
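Same no-choice setup (four third-instar larvae per dish, treated C. maxima leaves renewed every 48 h, six replicates, mortality scored every 24 h). LD50 derived by probit analysis of mortality at 96 h.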

The subject of experiment [2] is Epilachna. As to the kind of experiment: Antifeedant activity against third-instar larval stage of Epilachna paenulata infested cucurbita maxima leaves assessed as decrease in food consumption at 0.25 to 4 ug/cm2 measured after 6 days by no choice leaf disk assay relative to untreated control. It is filed as functional, organism-based. The procedure, abridged: (§1)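 No-choice test: four third-instar E. paenulata larvae per Petri dish fed C. maxima leaves (renewed every 48 h) with known amounts of compound or solvent applied by syringe. Six replicates per treatment, plus unfed starved controls. Leaf consumption, body weight and mortality recorded every 24 h.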

In experiment [3] the test system is Epilachna. As to the kind of experiment: Antifeedant activity against third-instar larval stage of Epilachna paenulata infested cucurbita maxima leaves assessed as decrease in food consumption at 0.25 to 4 ug/cm2 measured after 48 hr by no choice leaf disk assay relative to untreated control. It is filed as functional, organism-based. A digest of the protocol:
as §1

Experiment [4] has as its system Epilachna. As to the kind of experiment: Antifeedant activity against third-instar larval stage of Epilachna paenulata infested cucurbita maxima leaves assessed as decrease in food consumption at 0.25 to 4 ug/cm2 measured after 24 hr by no choice leaf disk assay relative to untreated control. The class given is functional, organism-based. A digest of the protocol:
as §1

The test system of experiment [5] is Epilachna. Briefly: Antifeedant activity against third-instar larval stage of Epilachna paenulata infested cucurbita maxima leaves assessed as feeding reduction after 24 hr by leaf disk choice assay. The class given is functional. A digest of the protocol: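 Leaf-disk choice test: two C. maxima seedling cotyledons in a Petri dish under a glass disk with two 1 cm² holes. One third-instar larva placed equidistant from treated and solvent-control disks, fed 24 h. Area eaten estimated visually by quarters, always by the same operator. AI% = (1 − T/C) × 100; Wilcoxon signed paired rank test, α = 0.05.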

Experiment [6] has as its system Epilachna. As to the kind of experiment: Antifeedant activity against third-instar larval stage of Epilachna paenulata infested cucurbita maxima leaves assessed as larval mortality at 0.25 to 4 ug/cm2 measured after 24 hr by no choice leaf disk assay relative to untreated control. The class given is functional. The procedure, abridged:
as §1

Experiment [7] has as its system Epilachna. As to the kind of experiment: Antifeedant activity against third-instar larval stage of Epilachna paenulata infested cucurbita maxima leaves assessed as decrease in larval weight gain at 0.25 to 4 ug/cm2 measured after 144 hr by no choice leaf disk assay relative to untreated control. It is filed as functional, organism-based. A digest of the protocol: as §1

The subject of experiment [8] is Epilachna. As to the kind of experiment: Antifeedant activity against third-instar larval stage of Epilachna paenulata infested cucurbita maxima leaves assessed as decrease in larval weight gain at 1 to 4 ug/cm2 measured after 96 hr by no choice leaf disk assay relative to untreated control. It is filed as functional, organism-based. The procedure, abridged:
as §1

On to `C/C=C(\C)C(=O)O[C@H]1C[C@@H](OC(C)=O)[C@@]2(C(=O)OC)CO[C@H]3[C@@H](O)[C@@](C)([C@]45O[C@@]4(C)[C@@H]4C[C@H]5O[C@@H]5OC=C[C@@]54O)[C@H]4[C@]1(CO[C@]4(O)C(=O)OC)[C@@H]32` [AZADIRACHTIN A], for which the LD50 in the experiment with Epilachna [1] was found to be 1.24 microg/cm2. The result in the experiment with Epilachna [2] and with Epilachna [3] was Active. Further, the result with Epilachna [4] was inactive. Also, in the experiment on Epilachna [5], the ED50 is given as 0.72 microg/cm2.

For the compound `CC(=O)O[C@@H]1C[C@H](O)[C@@]23COC(O)[C@]1(C)[C@@H]2C[C@@H](O)[C@]1(C)[C@@H]3[C@H](O)C(=O)[C@@]2(C)[C@H](c3ccoc3)C[C@H]3O[C@@]312` (stereo partly drawn) [MELIARTENIN], in the experiment on Epilachna [1], the LD50 came to 0.76 microg/cm2. Also, in the experiment on Epilachna [6], the mortality turned out to be 20%. In addition, the outcome in the experiment on Epilachna [7], in the experiment on Epilachna [8], with Epilachna [2] and in the experiment with Epilachna [4] was Active. For the same compound, the ED50 in the experiment with Epilachna [5] is 0.8 microg/cm2.

For `CC(=O)O[C@@H]1C[C@H](O)[C@@]23CO[C@@H](O)[C@]1(C)[C@@H]2C[C@@H](O)[C@]1(C)[C@@H]3C(=O)[C@H](OC(C)=O)[C@@]2(C)[C@H](c3ccoc3)C[C@H]3O[C@]321` [TOOSENDANIN], in the experiment on Epilachna [5], the ED50 came out at 3.69 microg/cm2.

Broadly, the mortality is the percentage killed.
